Assay [1] deals with K562. Briefly: Apoptotic activity against human K562 cell line at 10 uM after 48 hrs. It counts as functional. In a few lines:
(§1)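 K562 cells exposed at 10 µM for 8, 16, 24 and 48 h, run alongside imatinib reference and untreated control cells. Result is % apoptosis as mean ± SD of triplicate experiments. Morphology (chromatin condensation, micronuclei, vacuolization) checked by electron microscopy.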

Assay [2] concerns K562. As to the kind of experiment: Apoptotic activity against human K562 cell line at 10 uM after 8 hrs. It counts as functional. Put shortly: as §1
The test system of assay [3] is K562. Briefly: Apoptotic activity against human K562 cell line at 10 uM after 16 hrs. Type of assay: functional. Put shortly: as §1
Assay [4] concerns K562. Briefly: Apoptotic activity against human K562 cell line at 10 uM after 24 hrs. It counts as functional. In a few lines:
as §1

Assay [5] is filed under the species Homo sapiens. As to the kind of experiment: Apoptotic activity against peripheral blood cells of CML affected human (27-83 yrs) at onset phase at 10 uM after 48 hrs. It counts as functional. Put shortly:
(§2)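 Bone marrow or peripheral blood cells harvested from 12 consecutive CML patients at onset. Cells cultured in vitro and treated at 10 µM for 24 and 48 h. Read-out by DNA fragmentation assay as % apoptosis.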

Assay [6] has as its system K562. As to the kind of experiment: Decrease in procaspase 8 expression in human K562 cells by Western blot. Type of assay: functional, cell-based. Put shortly:
(§3)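 Lysates of treated K562 cells taken after 24 h. Procaspase-8 and procaspase-9 immunoreactive bands assessed by Western blot.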
(In general: In western blotting, separated proteins are transferred to a membrane and probed.)

Assay [7] is filed under the species Homo sapiens. As to the kind of experiment: Apoptotic activity against peripheral blood cells of imatinib-resistant CML affected human (38-70 yrs) at blast crisis phase at 10 uM after 48 hrs. It counts as functional. Put shortly:
(§4)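 Peripheral blood cells taken from 2 CML patients in blast crisis that evolved under imatinib treatment. Cells cultured in vitro and exposed at 10 µM for 24 and 48 h. Apoptosis scored as % by DNA fragmentation assay.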

The species entered for assay [8] is Homo sapiens. Briefly: Apoptotic activity against peripheral blood cells of imatinib-resistant CML affected human (38-70 yrs) at blast crisis phase at 10 uM after 24 hrs. It counts as functional. In a few lines: as §4
Assay [9] is filed under the species Homo sapiens. As to the kind of experiment: Apoptotic activity against peripheral blood cells of CML affected human (27-83 yrs) at onset phase at 10 uM after 24 hrs. Type of assay: functional. Put shortly:
as §2

The subject of assay [10] is K562. As to the kind of experiment: BCR-ABL inactivation-independent inhibition of […]-induced apoptosis in human K562 cell at 10 uM by Western blot. Type of assay: functional, cell-based.
Assay [11] has as its system K562. Briefly: Decrease in procaspase 9 expression in human K562 cells by Western blot. Type of assay: functional, cell-based. Put shortly:
as §3

Among the data in ChEMBL document CHEMBL1149345, “Pyrrolo[1,2-b][1,2,5]benzothiadiazepines (PBTDs): A new class of agents with high apoptotic activity in chronic myelogenous leukemia K562 cells and in cells from patients at onset and who were imatinib-resistant” (2006) are Activity values, retold here.

Activity calls are given as the source filed them. No cut-off for these calls is given here.

Take `CCOC(=O)[C@@H]1Nc2ccccc2S(=O)(=O)n2cccc21`: the Activity in the assay on K562 [1] was determined as 80.3%; in the assay on K562 [2] it was 20.5%; in the assay on K562 [3] it was 48.4%; with K562 [4], 63.2%.

As to `CCOC(=O)[C@H]1c2cccn2S(=O)(=O)c2ccccc2N1C(=O)c1ccc(C)cc1`, the Activity stood at 81.8% in the assay on K562 [1], 33.1% with K562 [2], 57.8% in the assay on K562 [3] and 67.6% in the assay with K562 [4].

Regarding `CCOC(=O)[C@@H]1c2cccn2S(=O)(=O)c2ccccc2N1C(=O)c1ccc(C)cc1`, the Activity was determined as 86.2% in the assay with K562 [1], 38% with K562 [2], 63% in the assay on K562 [3] and 71.6% in the assay with K562 [4].

As for `CCOC(=O)CC1c2cccn2S(=O)(=O)c2ccccc2N1C(=O)c1ccc(F)cc1` (racemic), the Activity in the assay with K562 [1] turned out to be 90.7%; in the assay on K562 [2] it was 44.6%; in the assay on K562 [3], 66.3%; in the assay with K562 [4], 79%.

`CCOC(=O)C1c2cccn2S(=O)(=O)c2ccccc2N1C(=O)c1ccc(F)cc1` (racemic): the Activity with K562 [1] is given as 92%; in the assay on K562 [2], 45.3%; in the assay on K562 [3], 67.6%; in the assay with K562 [4], 81%.

In the case of `CCOC(=O)CC1Nc2ccccc2S(=O)(=O)n2cccc21` (racemic), the Activity in the assay on K562 [1] amounted to 88.3%; with K562 [2], 29.3%; in the assay with K562 [3], 53%; in the assay with K562 [4], 72%.

`CCOC(=O)CC1c2cccn2S(=O)(=O)c2ccccc2N1C(=O)c1ccc(Cl)cc1` (racemic): the Activity came to 90% in the assay with K562 [1], 43% with K562 [2], 65.5% in the assay with K562 [3] and 78% in the assay with K562 [4].

On to `CCOC(=O)CC1c2cccn2S(=O)(=O)c2ccccc2N1C(=O)c1cccc2ccccc12` (racemic), for which the Activity in the assay on K562 [1] turned out to be 92.6%; in the assay with K562 [2] it was 47%; with K562 [3] it was 69%; with K562 [4], 80%.

Take `CCOC(=O)C1c2cccn2S(=O)(=O)c2ccccc2N1C(=O)c1ccc(C)cc1` (racemic): the Activity in the assay with K562 [1] was 91.7%; in the assay listed under Homo sapiens [5], 78%; in the assay listed under Homo sapiens [7], 78%; with K562 [2], 45.6%; in the assay listed under Homo sapiens [8], 55%; in the assay listed under Homo sapiens [9], 55%. The Activity in the assay with K562 [3] was found to be 67.6%; in the assay on K562 [4], 79.6%. For the same compound, the outcome in the assay with K562 [6] was inactive. For the same compound, in the assay on K562 [10], the outcome was Active.

In the case of `Cc1ccc(NC(=O)c2ccc(CN3CCN(C)CC3)cc2)cc1Nc1nccc(-c2cccnc2)n1` [IMATINIB], the Activity with K562 [1] is 71.2%; with K562 [2], 66.7%; in the assay with K562 [3] it was 70%; in the assay with K562 [4], 71%.

Consider `CCOC(=O)C1Nc2ccccc2S(=O)(=O)n2cccc21` (racemic), for which the Activity in the assay with K562 [1] is 89.7%; in the assay listed under Homo sapiens [5], 70%; in the assay filed under Homo sapiens [7], 60%; in the assay with K562 [2], 34%; in the assay listed under Homo sapiens [8], 40%; in the assay filed under Homo sapiens [9] it was 50%. Further, the Activity with K562 [3] came to 61.3%; in the assay on K562 [4] it was 76.3%. Besides, the result with K562 [6] and in the assay with K562 [10] was Active. The result in the assay on K562 [11] was inactive.

Consider `CCOC(=O)C1c2cccn2S(=O)(=O)c2ccccc2N1C(=O)c1ccc(Cl)cc1` (racemic), for which the Activity came out at 91.7% with K562 [1], 44.3% with K562 [2], 67% with K562 [3] and 79.7% in the assay with K562 [4].

In the case of `CCOC(=O)[C@H]1Nc2ccccc2S(=O)(=O)n2cccc21`, the Activity is 86.2% in the assay with K562 [1], 26.6% in the assay on K562 [2], 53.8% in the assay with K562 [3] and 69% in the assay with K562 [4].

Regarding `CCOC(=O)C1c2cccn2S(=O)(=O)c2ccccc2N1C(=O)c1ccccc1` (racemic), the Activity in the assay with K562 [1] came out at 89.6%; with K562 [2], 45%; in the assay with K562 [3], 66.6%; in the assay with K562 [4], 80%.

As for `CCOC(=O)C1c2cccn2S(=O)(=O)c2ccccc2N1C(=O)c1cccc2ccccc12` (racemic), the Activity in the assay with K562 [1] was 87.6%; in the assay with K562 [2] it was 43.7%; in the assay on K562 [3], 66%; in the assay on K562 [4] it was 77%.

As for `O=C(O)CC1Nc2ccccc2S(=O)(=O)n2cccc21` (racemic), the Activity in the assay with K562 [1] was determined as 6.1%; in the assay with K562 [2], 4.5%; in the assay with K562 [3], 5.5%; with K562 [4], 6.4%.

Turning to `CCOC(=O)CC1c2cccn2S(=O)(=O)c2ccccc2N1C(=O)c1ccccc1` (racemic), the Activity is listed as 92.3% with K562 [1], 45.3% in the assay with K562 [2], 68% with K562 [3] and 79.5% in the assay with K562 [4].

As to `O=C(O)C1Nc2ccccc2S(=O)(=O)n2cccc21` (racemic), the Activity in the assay with K562 [1] stood at 6.2%; in the assay with K562 [2], 4.8%; in the assay on K562 [3], 5.7%; in the assay on K562 [4], 6.8%.

Consider `CCOC(=O)CC1c2cccn2S(=O)(=O)c2ccccc2N1C(=O)c1ccc(C)cc1` (racemic), for which the Activity was determined as 87.6% in the assay with K562 [1], 45% in the assay on K562 [2], 67.6% with K562 [3] and 74.3% in the assay on K562 [4].

Take `O=S1(=O)c2ccccc2NC(CO)c2cccn21` (racemic): the Activity with K562 [1] was determined as 23%; in the assay with K562 [2], 5.3%; in the assay on K562 [3], 19.3%; in the assay with K562 [4] it was 19.6%.
